Active and inactive are the calls of the source. No cut-off for these calls is given here.
Key:
[1] = tested on: Escherichia coli; experiment: Bactericidal activity against Escherichia coli ATCC 25922 at 12 after 6 hrs by time kill assay; type: functional, organism-based
[2] = Hemolytic activity in sheep RBC; type: ADME, cell-based, Ovis aries, Erythrocyte; conditions: sheep red blood cells (erythrocytes)
In short: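 Sheep RBCs suspended at 5% in PBS; 150 µL added to 50 µL compound dilutions (5120 to 10 µg/mL series). Incubated 1 h at 37 °C, then centrifuged; supernatant absorbance read at 540 nm. Lysis (%) = (A−A0)/(Atotal−A0)×100, with untreated 5% RBC as A0 and 0.1% Triton X-100 as total.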

[3] = tested on: Staphylococcus aureus; experiment: Antibacterial activity against methicillin-resistant Staphylococcus aureus; type: functional
[4] = tested on: Escherichia coli; experiment: Antibacterial activity against Escherichia coli; type: functional
In short: (§1)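 Broth microdilution per CLSI in cation-adjusted Mueller-Hinton broth; 4-6 h cultures (~10⁸ CFU/mL) diluted to ~10⁶ CFU/mL and mixed 1:1 with twofold dilutions of water-dissolved compound (256 to 0.5 µg/mL). Incubated 16-20 h at 37 °C; MIC read visually. Each concentration run in duplicate, whole experiment repeated at least twice. MRSA, KPC and NDM-1 strains were clinical isolates.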

[5] = tested on: Enterococcus faecalis; experiment: Antibacterial activity against Enterococcus faecalis; type: functional; in short: as §1
[6] = tested on: Staphylococcus aureus; experiment: Antibacterial activity against Staphylococcus aureus; type: functional; in short: as §1

| Compound | Activity [1] | HC50 [2] [µg/mL] | MIC [3] [µg/mL] | MIC [4] [µg/mL] | MIC [5] [µg/mL] | MIC [6] [µg/mL] |
| --- | --- | --- | --- | --- | --- | --- |
| CO[C@@]1(NC(=O)[C@H](C(=O)O)c2ccc(O)cc2)C(=O)N2C(C(=O)O)=C(CSc3nnnn3C)CO[C@@H]21 | inactive |  |  |  |  |  |
| H-GIGKFLKKAKKFGKAFVKLLKK-NH2 |  | 120 | 16 to 32 | 16 to 32 | 64 | 8 to 16 |

Reference: ChEMBL document CHEMBL4130549, “Synthesis and bioactivities study of new antibacterial peptide mimics: The dialkyl cationic amphiphiles” (Eur J Med Chem, 2018)
